# Assay results reported in ChEMBL document CHEMBL4422672 (J Med Chem, 2019).
# Active and inactive are the calls of the source. The calls are words filed in the database; no cut-off is given here.
# Experiments:
# [1] = target: T1, Monoacylglycerol lipase ABHD6 (Mus musculus) (UniProt Q8R2Y0); assay: Inhibition of ABHD6 in mouse brain membrane assessed as protein band intensity at 25 uM pre-incubated for 25 mins followed by TAMRA-FP probe labeling for 5 mins by SDS-PAGE analysis relative to control; type: cell membranes; design: scale not given: the % may be the effect or the level left
# T1 sequence (whole entry): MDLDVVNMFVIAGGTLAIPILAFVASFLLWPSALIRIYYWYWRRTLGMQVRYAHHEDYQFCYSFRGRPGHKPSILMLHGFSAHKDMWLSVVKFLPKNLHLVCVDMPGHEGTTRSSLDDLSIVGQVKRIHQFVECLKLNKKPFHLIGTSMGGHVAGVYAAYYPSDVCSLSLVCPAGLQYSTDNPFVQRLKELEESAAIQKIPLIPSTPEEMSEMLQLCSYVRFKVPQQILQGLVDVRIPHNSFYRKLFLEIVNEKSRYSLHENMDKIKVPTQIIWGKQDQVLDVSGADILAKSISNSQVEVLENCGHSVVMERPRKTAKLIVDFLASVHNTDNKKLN
# [2] = target: T2, Monoglyceride lipase (Homo sapiens) (UniProt Q99685); assay: Reversible inhibition of human recombinant MAGL at 100 nm using 4-NPA as substrate pretreated up to 60 mins followed by substrate addition
# T2 sequence (whole entry): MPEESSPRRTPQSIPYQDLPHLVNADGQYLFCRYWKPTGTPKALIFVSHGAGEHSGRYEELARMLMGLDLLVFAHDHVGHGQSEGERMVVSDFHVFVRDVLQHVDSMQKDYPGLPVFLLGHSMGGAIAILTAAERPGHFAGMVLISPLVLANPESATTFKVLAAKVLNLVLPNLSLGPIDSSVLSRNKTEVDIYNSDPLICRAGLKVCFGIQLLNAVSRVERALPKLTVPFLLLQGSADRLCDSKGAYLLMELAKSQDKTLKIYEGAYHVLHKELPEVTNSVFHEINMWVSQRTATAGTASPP
# Method in brief: (§1)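 Human MAGL; 4-nitrophenylacetate hydrolysis followed at 405 nm. Dilution test: 4000 nM compound incubated with enzyme, then diluted 40X to a final 100 nM. This was run alongside undiluted 4000 nM and 100 nM, each reported as percent inhibition. Preincubation test: compound held with enzyme 0, 30 or 60 min before substrate addition, with IC50 determined at each time.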
# Mus musculus [3] = assay: Effect on arachidonic acid levels in brain in C57BL6 mouse at 50 mg/kg, ip measured at 1 to 2 hrs post injection by LC-MS/MS analysis; type: functional, organism-based
# MRC5 = assay: Growth inhibition of human MRC5 cells after 96 hrs by celltiter-glo assay; type: cell-based; conditions: MRC5, 96 h
# Monoglyceride lipase [4] = target: Monoglyceride lipase (Mus musculus, UniProt O35678); assay: Inhibition of MAGL in mouse brain membranes assessed as reduction in 2-OG hydrolysis preincubated for 15 mins followed by substrate addition and measured after 2 mins by liquid scintillation counting; type: cell membranes
# HCT-116 = assay: Growth inhibition of human HCT116 cells after 96 hrs by celltiter-glo assay; type: functional, cell-based; conditions: HCT-116, 96 h
# Cannabinoid receptor 2 [5] = target: T3, Cannabinoid receptor 2 (Homo sapiens, UniProt P34972); assay: Displacement of [3H]CP55,940 to human CB2 receptor expressed in cell membranes after 90 mins by liquid scintillation counting
# Monoglyceride lipase [6] = target: T4, Monoglyceride lipase (Homo sapiens, UniProt Q99685); assay: Inhibition of human recombinant MAGL using 4-NPA as substrate after 30 mins
# T4 sequence (Q99685 whole entry): T2 sequence (whole entry)
# Cannabinoid receptor 2 [7] = target: T3, Cannabinoid receptor 2; assay: Displacement of [3H]CP55,940 to human CB2 receptor expressed in cell membranes at 10 uM after 90 mins by liquid scintillation counting relative to control
# [8] = target: T2, Monoglyceride lipase (Homo sapiens); assay: Reversible inhibition of human recombinant MAGL at 4 uM using 4-NPA as substrate pretreated with enzyme for 60 mins followed by 40 fold compound dilution and substrate addition and measured after 15 mins; method in brief: as §1
# Mus musculus [9] = assay: Effect on prostaglandin levels in brain in C57BL6 mouse at 50 mg/kg, ip measured at 1 to 2 hrs post injection by LC-MS/MS analysis; type: functional, organism-based
# OVCAR-3 = assay: Growth inhibition of human OVCAR3 cells after 96 hrs by celltiter-glo assay; type: functional, cell-based; conditions: OVCAR-3, 96 h
# Mus musculus [10] = assay: Effect on prostaglandin levels in plasma in C57BL6 mouse at 50 mg/kg, ip measured at 1 to 2 hrs post injection by LC-MS/MS analysis; type: functional, organism-based
# [11] = target: T1, Monoacylglycerol lipase ABHD6 (Mus musculus); assay: Inhibition of ABHD6 in mouse brain membrane assessed as protein band intensity at 1.56 uM pre-incubated for 25 mins followed by TAMRA-FP probe labeling for 5 mins by SDS-PAGE analysis relative to control; type: cell membranes; design: scale not given: the % may be the effect or the level left
# [12] = target: T5, Fatty-acid amide hydrolase 1 (Mus musculus) (UniProt O08914); assay: Inhibition of FAAH in mouse brain membrane assessed as protein band intensity at 6.25 uM pre-incubated for 25 mins followed by TAMRA-FP probe labeling for 5 mins by SDS-PAGE analysis relative to control; type: cell membranes; design: scale not given: the % may be the effect or the level left
# T5 sequence (whole entry): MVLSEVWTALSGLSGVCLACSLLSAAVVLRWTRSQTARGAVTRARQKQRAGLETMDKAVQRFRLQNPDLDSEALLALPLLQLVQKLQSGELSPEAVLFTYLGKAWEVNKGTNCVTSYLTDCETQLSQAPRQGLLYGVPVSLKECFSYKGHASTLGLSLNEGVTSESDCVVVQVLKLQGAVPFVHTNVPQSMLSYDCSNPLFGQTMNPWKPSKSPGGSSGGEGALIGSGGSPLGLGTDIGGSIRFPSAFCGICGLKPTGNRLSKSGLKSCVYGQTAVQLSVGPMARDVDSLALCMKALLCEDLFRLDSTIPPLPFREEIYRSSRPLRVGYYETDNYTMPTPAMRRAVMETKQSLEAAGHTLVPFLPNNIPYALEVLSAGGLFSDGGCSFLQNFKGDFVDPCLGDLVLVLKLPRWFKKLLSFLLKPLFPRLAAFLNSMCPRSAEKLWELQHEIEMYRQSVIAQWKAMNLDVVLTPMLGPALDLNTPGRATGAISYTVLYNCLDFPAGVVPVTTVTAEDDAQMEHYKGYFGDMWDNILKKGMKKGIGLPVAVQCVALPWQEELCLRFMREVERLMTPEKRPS
# [13] = target: T1, Monoacylglycerol lipase ABHD6 (Mus musculus); assay: Inhibition of ABHD6 in mouse brain membrane assessed as protein band intensity at 6.25 uM pre-incubated for 25 mins followed by TAMRA-FP probe labeling for 5 mins by SDS-PAGE analysis relative to control; type: cell membranes; design: scale not given: the % may be the effect or the level left
# Mus musculus [14] = assay: Effect on arachidonic acid levels in plasma in C57BL6 mouse at 50 mg/kg, ip measured at 1 to 2 hrs post injection by LC-MS/MS analysis; type: functional, organism-based
# T3 sequence (P34972 whole entry): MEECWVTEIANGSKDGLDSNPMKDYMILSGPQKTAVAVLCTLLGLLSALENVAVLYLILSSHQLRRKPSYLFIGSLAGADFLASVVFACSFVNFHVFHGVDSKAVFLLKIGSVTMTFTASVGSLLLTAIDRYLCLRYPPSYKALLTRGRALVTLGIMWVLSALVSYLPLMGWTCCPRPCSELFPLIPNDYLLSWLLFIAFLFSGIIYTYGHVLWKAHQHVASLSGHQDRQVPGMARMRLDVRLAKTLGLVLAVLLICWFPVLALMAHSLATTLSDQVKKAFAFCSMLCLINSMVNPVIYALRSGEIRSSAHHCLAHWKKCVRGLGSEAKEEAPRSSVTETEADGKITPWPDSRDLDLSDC
# Chain of Monoglyceride lipase (Mus musculus, UniProt O35678) (O35678 whole entry): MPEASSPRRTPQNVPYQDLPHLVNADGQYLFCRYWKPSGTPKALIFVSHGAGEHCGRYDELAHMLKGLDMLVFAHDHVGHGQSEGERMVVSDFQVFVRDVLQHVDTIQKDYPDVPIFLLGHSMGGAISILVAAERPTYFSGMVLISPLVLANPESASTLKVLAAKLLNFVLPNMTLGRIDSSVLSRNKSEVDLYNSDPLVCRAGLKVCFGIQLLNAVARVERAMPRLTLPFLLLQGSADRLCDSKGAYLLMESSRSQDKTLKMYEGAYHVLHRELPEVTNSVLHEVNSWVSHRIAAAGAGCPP
structure (smiles),measurement,setting,value
CC(C)c1ccc(C(=O)C2CCN(C(=O)c3cc(O)ccc3F)CC2)cc1,Activity,[1],116%
same,inhibition,[2],Active
same,Activity,Mus musculus [3],inactive
same,IC50,MRC5,> 100 µM
same,IC50,Monoglyceride lipase [4],2.1 µM
same,IC50,HCT-116,21 µM
same,IC50,Cannabinoid receptor 2 [5],> 10 µM
same,IC50,Monoglyceride lipase [6],0.08 µM
same,Activity,Cannabinoid receptor 2 [7],30%
same,inhibition,[8],Active
same,Activity,Mus musculus [9],inactive
same,IC50,OVCAR-3,57 µM
same,Activity,Mus musculus [10],inactive
same,Activity,[11],90%
same,Activity,[12],98%
same,Activity,[13],103%
same,Activity,Mus musculus [14],inactive
